For assay [1], the target named is GST-Pin1 (Homo sapiens, UniProt Q13526). Description: Competitive fluorescence polarization. In kind it is binding. As to conditions: 14 h incubation with recombinant full-length Pin1. In a few lines:
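GST-Pin1 (250 nM) preincubated 14 h at 4 °C with compound and 5 nM N-terminal fluorescein-labelled peptide probe (Bth-D-pThr-Pip-Nal). Buffer: 10 mM HEPES, 10 mM NaCl, 1% glycerol pH 7.4, 10 µg ml-1 BSA, 0.01% Tween-20, 1 mM DTT. Ki calculated from probe concentration, 85% probe bound and Pin1 concentration. Kinact from dose- and time-dependent runs. n = 3 samples ± s.e.m.; 2 experiments.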
In general terms: Fluorescence polarisation rises when a labelled molecule tumbles more slowly, as on binding a larger partner.

Assay [2] relates to Pin1. Kind of assay: Live cell competition pulldown. Format: cell-based. As to conditions: PATU-8988T or HCT116 cells, 5 h. The essentials: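 2.5 million cells per 10-cm plate, dosed next day with DMSO or test compound (5 h, or as indicated). Cells washed in cold PBS, scraped and lysed in HEPES pH 7.4/NP-40 buffer with TCEP. Lysate (500 µg) incubated with desthiobiotin probe (1 µM, 1 h, 4 °C), then streptavidin agarose (1.5 h, 4 °C). Pin1 pulldown detected by immunoblot.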

Assay [3] relates to PATU-8988T WT Pin1 cells. Description: 3D Matrigel dome antiproliferative assay. In kind it is cell-based. As to conditions: 1 μM, 9-day treatment. In a few lines: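 1,000 cells per Matrigel dome, one dome per well, left 15 min at 37 °C to solidify. Medium with test compound renewed every 3 days. After 9 days, 3D CellTiter-Glo was added and the plate shaken 1 h at room temperature before reading luminescence. n = 9 biological replicates per condition.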

The subject of assay [4] is PATU-8988T cells. Kind of assay: Cell cycle analysis. In kind it is cell-based. The note with it: 2.5 μM, 4 days. In a few lines:
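PATU-8988T cells treated 4 days with DMSO (0.1%), test compound or a non-covalent analogue (each 2.5 µM), with medium replaced on day 3; run in triplicate or more. Pulsed with 10 µM BrdU for 1 h, then fixed in 70% ethanol and denatured in 2 M HCl/0.5% Triton X-100 (30 min, RT). Neutralised with 0.1 M Na2B4O7 pH 8.5 and stained overnight at 4 °C with anti-BrdU-FITC. Counterstained with propidium iodide plus RNase A (each 50 µg ml-1) and analysed by FACS.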

GST-Pin1, sequence (Q13526 whole entry): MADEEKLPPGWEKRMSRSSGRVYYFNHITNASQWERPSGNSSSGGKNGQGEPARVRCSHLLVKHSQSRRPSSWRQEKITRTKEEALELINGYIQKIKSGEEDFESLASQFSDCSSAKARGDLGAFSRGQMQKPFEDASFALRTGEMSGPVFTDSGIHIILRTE

Take `CC(=O)N(CC(C)(C)C)C1CCS(=O)(=O)C1` (stereo not shown) [Sulfopin-AcA]: the “competition in FP assay” value in assay [1] was “inactive”. Moreover, the “competition of Pin1 pulldown by DTB probe” value in assay [2] is on record as “unable to outcompete Pin1 pulldown”. Further, the “antiproliferative activity in 3D Matrigel domes” value in assay [3] is given as “showed no effect in any of the tested systems”. The “cells in S phase” value in assay [4] is “did not show this effect”.

The values are drawn from PMC9119696 (Nature chemical biology, 2021).
